Laboratory results from ChEMBL document CHEMBL2034975, “Cycloartane and friedelane triterpenoids from the leaves of Caloncoba glauca and their evaluation for inhibition of 11β-hydroxysteroid dehydrogenases” (J Nat Prod, 2012).

Tests used:
Format in all cases: cell-based
[1] = molecular target: T1, 11-beta-hydroxysteroid dehydrogenase type 2 (Homo sapiens) (UniProt P80365); assay: Inhibition of human 11beta-HSD2 expressed in HEK293 cells assessed as conversion of [3H]cortisone into [3H]cortisol at 1 uM by scintillation proximity assay
T1 sequence (whole entry): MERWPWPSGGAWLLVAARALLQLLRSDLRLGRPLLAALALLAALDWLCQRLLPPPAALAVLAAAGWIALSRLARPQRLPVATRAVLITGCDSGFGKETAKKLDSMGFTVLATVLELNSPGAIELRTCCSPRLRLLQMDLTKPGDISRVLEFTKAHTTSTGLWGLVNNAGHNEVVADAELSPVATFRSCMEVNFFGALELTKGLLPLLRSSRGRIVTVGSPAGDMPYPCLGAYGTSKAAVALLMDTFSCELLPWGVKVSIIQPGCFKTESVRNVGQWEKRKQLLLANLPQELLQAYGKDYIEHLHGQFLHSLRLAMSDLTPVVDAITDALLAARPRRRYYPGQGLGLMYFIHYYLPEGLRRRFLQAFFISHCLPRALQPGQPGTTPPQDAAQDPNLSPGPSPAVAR

[2] = molecular target: 11-beta-hydroxysteroid dehydrogenase 1 (Mus musculus) (UniProt P50172); assay: Inhibition of mouse 11beta-HSD1 expressed in HEK293 cells assessed as conversion of [3H]cortisone into [3H]cortisol at 1 uM by scintillation proximity assay
[3] = molecular target: T2, 11-beta-hydroxysteroid dehydrogenase type 2 (Mus musculus) (UniProt P51661); assay: Inhibition of mouse 11beta-HSD2 expressed in HEK293 cells assessed as conversion of [3H]cortisone into [3H]cortisol at 1 uM by scintillation proximity assay
T2 sequence (whole entry): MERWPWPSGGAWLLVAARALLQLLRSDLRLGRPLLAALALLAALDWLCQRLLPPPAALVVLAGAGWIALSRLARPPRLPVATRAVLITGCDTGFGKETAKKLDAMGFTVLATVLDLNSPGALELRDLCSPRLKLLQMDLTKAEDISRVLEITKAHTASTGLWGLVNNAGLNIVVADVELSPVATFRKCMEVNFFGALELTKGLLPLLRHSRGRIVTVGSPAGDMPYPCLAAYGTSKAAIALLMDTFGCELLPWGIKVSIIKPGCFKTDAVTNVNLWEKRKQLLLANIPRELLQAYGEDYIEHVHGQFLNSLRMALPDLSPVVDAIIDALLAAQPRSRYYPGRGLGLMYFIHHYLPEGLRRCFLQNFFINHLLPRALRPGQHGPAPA

[4] = molecular target: T3, 11-beta-hydroxysteroid dehydrogenase 1 (Homo sapiens, UniProt P28845); assay: Inhibition of human 11beta-HSD1 expressed in HEK293 cells assessed as conversion of [3H]cortisone into [3H]cortisol at 1 uM by scintillation proximity assay
Target sequence in this assay (P28845 whole entry, looked up): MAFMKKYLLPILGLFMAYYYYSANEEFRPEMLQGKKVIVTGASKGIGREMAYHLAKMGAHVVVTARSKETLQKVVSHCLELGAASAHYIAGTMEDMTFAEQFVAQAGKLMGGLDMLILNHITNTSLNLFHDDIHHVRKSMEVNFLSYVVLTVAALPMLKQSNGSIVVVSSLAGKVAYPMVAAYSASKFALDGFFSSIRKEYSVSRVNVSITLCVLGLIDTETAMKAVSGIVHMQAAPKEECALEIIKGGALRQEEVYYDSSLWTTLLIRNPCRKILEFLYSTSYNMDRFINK

[5] = molecular target: 11-beta-hydroxysteroid dehydrogenase 1 (Mus musculus, UniProt P50172); assay: Inhibition of mouse 11beta-HSD1 expressed in HEK293 cells assessed as conversion of [3H]cortisone into [3H]cortisol by scintillation proximity assay
Procedure, shortened: (§1)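 Full-length human or murine 11β-HSD1 cDNA was cloned into pcDNA3 and stably expressed in HEK-293 cells selected with 750 μg/mL G418. Microsomes from these cells were incubated with NADPH and [3H]cortisone. The [3H]cortisol formed was captured by a monoclonal antibody on protein A-coated SPA beads. Assays were run in duplicate and repeated twice; IC50 is given as the average. Glycyrrhizinic acid served as positive control.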

[6] = molecular target: T3, 11-beta-hydroxysteroid dehydrogenase 1; assay: Inhibition of human 11beta-HSD1 expressed in HEK293 cells assessed as conversion of [3H]cortisone into [3H]cortisol by scintillation proximity assay; procedure, shortened: as §1
Target sequence in this assay (P28845 whole entry): as the sequence (P28845 whole entry, looked up) above

[7] = molecular target: T4, 11-beta-hydroxysteroid dehydrogenase type 2 (Homo sapiens, UniProt P80365); assay: Inhibition of human 11beta-HSD2 expressed in HEK293 cells assessed as conversion of [3H]cortisone into [3H]cortisol by scintillation proximity assay
T4 sequence (P80365 whole entry): T1 sequence (whole entry)

[8] = molecular target: T5, 11-beta-hydroxysteroid dehydrogenase type 2 (Mus musculus, UniProt P51661); assay: Inhibition of mouse 11beta-HSD2 expressed in HEK293 cells assessed as conversion of [3H]cortisone into [3H]cortisol by scintillation proximity assay
T5 sequence (P51661 whole entry): T2 sequence (whole entry)

11-beta-hydroxysteroid dehydrogenase 1 (Mus musculus), sequence (P50172 whole entry, looked up): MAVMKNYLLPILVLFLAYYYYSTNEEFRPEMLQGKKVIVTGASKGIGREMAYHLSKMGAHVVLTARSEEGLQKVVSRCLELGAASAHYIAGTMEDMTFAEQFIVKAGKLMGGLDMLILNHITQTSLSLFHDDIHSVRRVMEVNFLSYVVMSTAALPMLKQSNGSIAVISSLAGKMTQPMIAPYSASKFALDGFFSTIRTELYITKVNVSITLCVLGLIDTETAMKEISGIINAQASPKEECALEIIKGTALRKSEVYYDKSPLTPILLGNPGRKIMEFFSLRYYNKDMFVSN
11-beta-hydroxysteroid dehydrogenase 1 (Mus musculus, UniProt P50172), sequence (P50172 whole entry): as the sequence (P50172 whole entry, looked up) above

Structure (SMILES)	inhibition [1] [%]	inhibition [2] [%]	inhibition [3] [%]	inhibition [4] [%]	IC50 [5] [nM]	IC50 [6] [nM]	IC50 [7] [nM]	IC50 [8] [nM]
CC1(C)[C@@H](O[C@H]2O[C@H](C(=O)O)[C@@H](O)[C@H](O)[C@H]2O[C@@H]2O[C@H](C(=O)O)[C@@H](O)[C@H](O)[C@H]2O)CC[C@]2(C)[C@H]3C(=O)C=C4[C@@H]5C[C@@](C)(C(=O)O)CC[C@]5(C)CC[C@@]4(C)[C@]3(C)CC[C@@H]12 [GLYCYRRHIZIN]					3	6		
C=C(C)[C@@H](O)CC[C@@H](C)[C@H]1CC[C@@]2(C(=O)O)[C@@H]3CC[C@H]4C(C)(C)C(=O)CC[C@@]45C[C@@]35CC[C@]12C (relative stereo) [CALONCOBIC ACID A]					132	105	> 100000	> 100000
C[C@H](CC[C@@H](O)C(C)(C)O)[C@H]1CC[C@@]2(C(=O)O)[C@@H]3CC[C@H]4C(C)(C)[C@@H](O)CC[C@@]45C[C@@]35CC[C@]12C (relative stereo) [CALONCOBIC ACID B]					13	72	400	> 100000
C[C@H](CC[C@H](O)C(C)(C)O)[C@H]1[C@@H](O)C[C@]23C(=O)O[C@@]4(CC[C@]12C)C[C@@H]1CCC(=O)C(C)(C)[C@@H]1CC[C@H]43	< 50	< 50	< 50	< 50				
C[C@@H]1CC[C@@H](C(C)(C)O)OC(=O)[C@@]23C[C@@H](O)[C@H]1[C@@]2(C)CC[C@@]12C[C@@]14CCC(=O)C(C)(C)[C@@H]4CC[C@H]23	< 50	< 50	< 50	< 50				

Second part, the molecule after the results:

inhibition [1] [%]	inhibition [2] [%]	inhibition [3] [%]	inhibition [4] [%]	IC50 [5] [nM]	IC50 [6] [nM]	IC50 [7] [nM]	IC50 [8] [nM]	Structure (SMILES)
< 50	< 50	< 50	< 50					C=C1C[C@@H]2[C@@](C)(CC[C@]3(C)[C@H]4CC[C@@]5(C)[C@@H](CC[C@H](O)[C@@H]5C)[C@]4(C)CC[C@@]23C(=O)O)C[C@@H]1O
< 50	< 50	< 50	< 50					C=C1C[C@@H]2[C@@]3(C)CC[C@]4(C)[C@H]5CC[C@@]6(C)[C@@H](CC[C@H](O)[C@@H]6C)[C@]5(C)CC[C@@]24C(=O)O[C@H]3[C@H]1O (relative stereo)
< 50	< 50	< 50	< 50					CC(=O)O[C@H]1CC[C@@H]2[C@](C)(CC[C@H]3[C@@]2(C)CC[C@@]2(C(=O)O)[C@@H]4CC(C)(C)CC[C@]4(C)CC[C@]32C)[C@H]1C
